From ChEMBL document CHEMBL3526002, “Tissue distribution and identification of radioactivity components at elimination phase after oral administration of [¹⁴C]CS-1036, an α-amylase inhibitor, to rats” (Drug Metab Dispos, 2013)

How the values were obtained:
Design in all cases: dose 5 mg/kg, dosed compound name [14C]CS-1036, route oral
Details in all cases: in vivo
[1] = system: Harderian gland; assay: Drug uptake in albino F344/DuCrlCrlj rat harderian gland assessed as ng equivalent of CS-1036 at 5 mg/kg, po after 4 hrs by liquid scintillation counting; format: ADME, organism-based
[2] = system: Cerebellum; assay: Drug uptake in albino F344/DuCrlCrlj rat cerebellum at 5 mg/kg, po after 24 hrs by liquid scintillation counting; format: ADME, organism-based
[3] = Drug uptake in albino F344/DuCrlCrlj rat skeletal muscle at 5 mg/kg, po after 72 hrs by liquid scintillation counting; format: ADME, organism-based, Muscle tissue
[4] = Drug uptake in albino F344/DuCrlCrlj rat bone marrow at 5 mg/kg, po after 72 hrs by liquid scintillation counting; format: ADME, organism-based
[5] = Drug uptake in albino F344/DuCrlCrlj rat epididymis assessed as ng equivalent of CS-1036 at 5 mg/kg, po after 336 hrs by liquid scintillation counting; format: ADME, organism-based
[6] = system: Blood; assay: Drug uptake in albino F344/DuCrlCrlj rat blood assessed as ng equivalent of CS-1036 at 5 mg/kg, po after 8 hrs by liquid scintillation counting; format: ADME, organism-based
Outline: (§1)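 Male F344/DuCrlCrlj rats (159–167 g; n = 3 per time point) received a single oral dose of [14C]CS-1036 at 5 mg/kg. Blood was taken from the abdominal aorta at 1, 4, 8, 24, 72, 168 and 336 h. Radioactivity was counted by LSC with external-standard efficiency correction. Results were converted to ng equivalent of CS-1036/ml using specific activity and sample volume, and reported as mean + S.D.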

[7] = system: Lung; assay: Drug uptake in albino F344/DuCrlCrlj rat lung at 5 mg/kg, po after 336 hrs by liquid scintillation counting; format: ADME, organism-based
[8] = Drug uptake in albino F344/DuCrlCrlj rat urinary bladder assessed as ng equivalent of CS-1036 at 5 mg/kg, po after 24 hrs by liquid scintillation counting; format: ADME, organism-based
[9] = Drug uptake in albino F344/DuCrlCrlj rat skeletal muscle at 5 mg/kg, po after 336 hrs by liquid scintillation counting; format: ADME, organism-based, Muscle tissue
[10] = Drug uptake in albino F344/DuCrlCrlj rat trachea at 5 mg/kg, po after 1 hr by liquid scintillation counting; format: ADME, organism-based
[11] = system: Spleen; assay: Drug uptake in albino F344/DuCrlCrlj rat spleen at 5 mg/kg, po after 24 hrs by liquid scintillation counting; format: ADME, organism-based
[12] = system: Large intestine; assay: Drug uptake in albino F344/DuCrlCrlj rat large intestine assessed as ng equivalent of CS-1036 at 5 mg/kg, po after 8 hrs by liquid scintillation counting; format: ADME, organism-based
[13] = Drug uptake in albino F344/DuCrlCrlj rat eyeball assessed as ng equivalent of CS-1036 at 5 mg/kg, po after 8 hrs by liquid scintillation counting; format: ADME, organism-based
[14] = system: Spleen; assay: Drug uptake in albino F344/DuCrlCrlj rat spleen assessed as ng equivalent of CS-1036 at 5 mg/kg, po after 168 hrs by liquid scintillation counting; format: ADME, organism-based
[15] = system: Cerebellum; assay: Drug uptake in albino F344/DuCrlCrlj rat cerebellum at 5 mg/kg, po after 1 hr by liquid scintillation counting; format: ADME, organism-based
[16] = system: Zone of skin; assay: Drug uptake in albino F344/DuCrlCrlj rat skin assessed as ng equivalent of CS-1036 at 5 mg/kg, po after 4 hrs by liquid scintillation counting; format: ADME, organism-based
[17] = Drug uptake in albino F344/DuCrlCrlj rat skeletal muscle assessed as ng equivalent of CS-1036 at 5 mg/kg, po after 336 hrs by liquid scintillation counting; format: ADME, organism-based, Muscle tissue
[18] = system: Liver; assay: Drug uptake in albino F344/DuCrlCrlj rat liver at 5 mg/kg, po after 1 hr by liquid scintillation counting; format: ADME, organism-based
[19] = system: Stomach; assay: Drug uptake in albino F344/DuCrlCrlj rat stomach assessed as ng equivalent of CS-1036 at 5 mg/kg, po after 8 hrs by liquid scintillation counting; format: ADME, organism-based
[20] = Drug uptake in albino F344/DuCrlCrlj rat urinary bladder assessed as ng equivalent of CS-1036 at 5 mg/kg, po after 168 hrs by liquid scintillation counting; format: ADME, organism-based
[21] = Drug uptake in albino F344/DuCrlCrlj rat brown fat assessed as ng equivalent of CS-1036 at 5 mg/kg, po after 4 hrs by liquid scintillation counting; format: ADME, organism-based, Brown adipose tissue
[22] = system: Harderian gland; assay: Drug uptake in albino F344/DuCrlCrlj rat harderian gland at 5 mg/kg, po after 24 hrs by liquid scintillation counting; format: ADME, organism-based
[23] = system: Blood; assay: Drug uptake in albino F344/DuCrlCrlj rat blood assessed as ng equivalent of CS-1036 at 5 mg/kg, po after 168 hrs by liquid scintillation counting; format: ADME, organism-based; outline: as §1
[24] = system: Blood; assay: Drug uptake in albino F344/DuCrlCrlj rat blood at 5 mg/kg, po after 336 hrs by liquid scintillation counting; format: ADME, organism-based; outline: as §1
[25] = system: Stomach; assay: Drug uptake in albino F344/DuCrlCrlj rat stomach assessed as ng equivalent of CS-1036 at 5 mg/kg, po after 24 hrs by liquid scintillation counting; format: ADME, organism-based
[26] = system: Lung; assay: Drug uptake in albino F344/DuCrlCrlj rat lung at 5 mg/kg, po after 72 hrs by liquid scintillation counting; format: ADME, organism-based
[27] = Drug uptake in albino F344/DuCrlCrlj rat eyeball assessed as ng equivalent of CS-1036 at 5 mg/kg, po after 168 hrs by liquid scintillation counting; format: ADME, organism-based
[28] = system: Heart; assay: Drug uptake in albino F344/DuCrlCrlj rat heart at 5 mg/kg, po after 72 hrs by liquid scintillation counting; format: ADME, organism-based
[29] = Drug uptake in albino F344/DuCrlCrlj rat epididymis assessed as ng equivalent of CS-1036 at 5 mg/kg, po after 8 hrs by liquid scintillation counting; format: ADME, organism-based
[30] = system: Lung; assay: Drug uptake in albino F344/DuCrlCrlj rat lung assessed as ng equivalent of CS-1036 at 5 mg/kg, po after 4 hrs by liquid scintillation counting; format: ADME, organism-based
[31] = system: Small intestine; assay: Drug uptake in albino F344/DuCrlCrlj rat small intestine assessed as ng equivalent of CS-1036 at 5 mg/kg, po after 4 hrs by liquid scintillation counting; format: ADME, organism-based
[32] = system: Liver; assay: Drug uptake in albino F344/DuCrlCrlj rat liver at 5 mg/kg, po after 24 hrs by liquid scintillation counting; format: ADME, organism-based
[33] = system: Pancreas; assay: Drug uptake in albino F344/DuCrlCrlj rat pancreas assessed as ng equivalent of CS-1036 at 5 mg/kg, po after 72 hrs by liquid scintillation counting; format: ADME, organism-based
[34] = Drug uptake in albino F344/DuCrlCrlj rat fat at 5 mg/kg, po after 24 hrs by liquid scintillation counting; format: ADME, organism-based, Adipose tissue
Outline: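 Male F344/DuCrlCrlj rats (bought at 7 weeks, acclimatized 5–6 days; 159–167 g; n = 3 per time point) received a single oral dose of [14C]CS-1036 at 5 mg/kg. White adipose tissue was collected after abdominal aortic bleeding at 1, 4, 8, 24, 72, 168 or 336 h. Samples were counted by LSC with external-standard efficiency correction. Results were converted to ng equivalents per g from specific activity and sample weight.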

[35] = system: Thymus; assay: Drug uptake in albino F344/DuCrlCrlj rat thymus assessed as ng equivalent of CS-1036 at 5 mg/kg, po after 24 hrs by liquid scintillation counting; format: ADME, organism-based

SMILES: C[C@H]1O[C@@H](O[C@H]2[C@H](O)[C@@H](O)[C@@H](O[14C@H]3[14C@H](O)[14CH2]N[14C@@H]3[14CH2]O)O[C@@H]2CO)[C@H](O)[C@@H](O)[C@@H]1O
- Radiolabel recovery [1]: 5.1 ngequiv/g
- Radiolabel recovery [2]: 21.1 ngequiv/g
- Radiolabel recovery [3]: 16.5 ngequiv/g
- Radiolabel recovery [4]: 98.9 ngequiv/g
- Radiolabel recovery [5]: 3.3 ngequiv/g
- Radiolabel recovery [6]: 6.5 ngequiv/ml
- Radiolabel recovery [7]: 8.43 ngequiv/g
- Radiolabel recovery [8]: 8.6 ngequiv/g
- Radiolabel recovery [9]: 7.04 ngequiv/g
- Radiolabel recovery [10]: 41.1 ngequiv/g
- Radiolabel recovery [11]: 82.4 ngequiv/g
- Radiolabel recovery [12]: 8000 ngequiv/g
- Radiolabel recovery [13]: 18.9 ngequiv/g
- Radiolabel recovery [14]: 6.2 ngequiv/g
- Radiolabel recovery [15]: 9.35 ngequiv/g
- Radiolabel recovery [16]: 9.6 ngequiv/g
- Radiolabel recovery [17]: 3.46 ngequiv/g
- Radiolabel recovery [18]: 346 ngequiv/g
- Radiolabel recovery [19]: 59 ngequiv/g
- Radiolabel recovery [20]: 6.6 ngequiv/g
- Radiolabel recovery [21]: 2.5 ngequiv/g
- Radiolabel recovery [22]: 290 ngequiv/g
- Radiolabel recovery [23]: 3.52 ngequiv/ml
- Radiolabel recovery [24]: 5.27 ngequiv/ml
- Radiolabel recovery [25]: 16 ngequiv/g
- Radiolabel recovery [26]: 51.3 ngequiv/g
- Radiolabel recovery [27]: 2.3 ngequiv/g
- Radiolabel recovery [28]: 27.5 ngequiv/g
- Radiolabel recovery [29]: 37.8 ngequiv/g
- Radiolabel recovery [30]: 10.3 ngequiv/g
- Radiolabel recovery [31]: 903 ngequiv/g
- Radiolabel recovery [32]: 266 ngequiv/g
- Radiolabel recovery [33]: 82 ngequiv/g
- Radiolabel recovery [34]: 82.9 ngequiv/g
- Radiolabel recovery [35]: 5.8 ngequiv/g
